# From PubChem BioAssay
# KCNK3 inh – human KCNK3 channel inhibition, primary screen; O14649; CHO-KCNK3 thallium flux, FluxOR fluorescence; stronger effect = lower value; B-score at 10 µM; 340,000 tested, 0.84% active;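 active means B-score under library mean minus 4 SD, starting fluorescence ratio at most library mean plus 5 SD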;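 further: more negative B-score means stronger inhibition of thallium flux through KCNK3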
# KCNQ1 inh – blocks the human KCNQ1 potassium channel. AID 2642. CHO-K1 KCNQ1, FluxOR thallium flux fluorescence; stronger effect = higher value. 310,000 tested, 1.3% active. B-score at 10 µM. P51787;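 active means compounds whose thallium flux B-score, printed positive for inhibition, exceeds three library SD while starting fluorescence stays within three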;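 further: channel opened by potassium depolarization with thallium stimulus after 20 min compound exposure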
# KCNK9 inh – blocks the human KCNK9 two-pore domain potassium channel; HEK293 KCNK9, FluxOR thallium flux fluorescence; stronger effect = lower value; B-score at 10 µM; Q9NPC2; 310,000 tested, 1.2% active;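 active means ratio B-score over 3 SD below the library mean, with starting fluorescence within 5 SD of its mean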;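 further: negative B-score means less thallium flux so channel inhibition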
# hERG rescue – compounds protecting human hERG from proarrhythmic drug block; Q12809; CHO-hERG, FluxOR thallium flux, dofetilide IC70 present; activation (rescue from dofetilide block), less the hit threshold, % at 10 µM; 310,000 tested, 0.51% active; AID 1511;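 active means activation above the mean of controls blocked by dofetilide plus 5 SD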;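 further: thallium influx through hERG after potassium depolarization seen as dye fluorescence rise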
# KCNQ1 act – potentiates or activates the human KCNQ1 potassium channel. B-score at 10 µM. CHO-K1 KCNQ1, thallium flux FluxOR fluorescence; stronger effect = higher value. 310,000 tested, 0.35% active. AID 2648. P51787;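 active means fluorescence ratio B-score, a plate-corrected score, at least three library SD, with initial intensity B-score within 5 SD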
#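 Material: CHO-K1 cells stably expressing KCNQ1. Medium: assay buffer for compound exposure, DMSO matched across wells. Reagent: K+/Tl+ depolarizing stimulus. Compound dosing: single-concentration screen. Times: 37 °C overnight plating, 90-min dark dye load, 20-min compound pretreatment. Technique: FluxOR Tl+ flux fluorescence.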
# KCNK9 block conf – confirmation of human KCNK9 potassium channel inhibitors | shares compounds with KCNK9 inh | HEK293 KCNK9 cells, FluxOR thallium flux fluorescence | inhibition, % at 10 µM | 4,900 tested, 43% active | AID 492992;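 active means thallium signal inhibited by more than 5 SD of the compound-free buffer control wells, on both duplicate plates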;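 further: 0% = assay buffer control wells without compound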
# Kir21 sel – selectivity of KCNK9 modulators against mouse Kir2.1; shares compounds with KCNK9 inh; Kir2.1 cells, FluxOR thallium flux fluorescence; inhibition, % at 10 µM; 4,900 tested, 4% active; AID 492993;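 active means thallium signal drop more than 5 SD beyond the mean of the no-compound control wells, seen in both duplicate plates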;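 further: signal is fluorescence rise after thallium addition divided by baseline fluorescence; plate controls were assay buffer only for no effect and full block by chlorpromazine control for full effect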
# HEK293 Tl ctr – second counter-screen for KCNK9 modulators: effect in non-induced cells. 4,900 tested, 40% active. non-induced KCNK9-HEK293, FluxOR thallium flux. inhibition, % at 10 µM. shares compounds with KCNK9 inh;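 active means thallium signal drop beyond 5 SD of the untreated control mean, on both duplicate plates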;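 further: plate controls were buffer only IC0 wells for no effect and SID17386958 at its maximal inhibitory level for full effect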
# Active calls of the source: *; i = inactive; x = no result shown. A selection: hits, their analogues and other compounds. The true share with any hit is near 3.1%.
SMILES,KCNK3 inh,KCNQ1 inh,KCNK9 inh,hERG rescue,KCNQ1 act,KCNK9 block conf,Kir21 sel,HEK293 Tl ctr
O=C(Cc1coc2ccc3ccccc3c12)NC1CCCc2ccccc21 (stereo not drawn),i,i,-11*,-8.7,i,66.0%*,i,36.5%*
O=C(O)CN1C(=O)/C(=C\c2cc(Br)ccc2OCc2ccccc2F)SC1=S,i,i,i,-9.1,i,i,i,i
Cc1cc(NC(=O)c2ccco2)sc1C,i,x,x,x,x,x,x,x
CCCCSc1nnc2n(CCc3ccccc3)c(=O)c3c4c(sc3n12)COC(C)(C)C4,i,i,i,-16.1,i,i,i,i
CCOC(=O)/C(=N\Nc1cccc(C(F)(F)F)c1)N(CCOC)CCOC,i,i,-8.34*,-12.9,i,44.5%*,i,34.5%*
COC(=O)[C@@H](NC(=O)N1CCN(C(=O)C2COc3ccccc3O2)CC1)C(C)C (stereo partly drawn),i,i,i,-11.6,i,x,x,x
CN(C)c1cccc(C(=O)OCC(=O)Nc2ccccc2-c2ccccc2)c1,i,i,i,-1.0,i,x,x,x
Cc1ccc(NC(=S)N/N=C2/CCCCc3ccccc32)cc1,i,i,i,-4.7,8*,i,i,i
O=C1N(c2ccccc2)C(c2ccc(Cl)cc2)N2CCCN12 (stereo not drawn),i,i,i,-9.3,i,x,x,x
COc1ccc(OC)c(C(=O)CN2CCN(S(=O)(=O)c3ccc(Br)cc3)CC2)c1,i,i,i,-8.5,i,i,i,i
COc1c(Cl)cc(Cl)cc1C(=O)n1nc(C)cc1C,i,i,i,-5.2,i,i,i,i
Cc1ccc2oc(=O)n(CC(=O)c3ccc(F)cc3)c2c1,i,i,i,-4.5,i,x,x,x
COc1cc2c(cc1OC)C(C)N(C(=O)c1ccc(Cl)c(S(=O)(=O)N3CCCCC3)c1)CC2 (stereo not drawn),i,i,-11.2*,-6.9,i,32.5%*,i,i
CCOc1ccc(CCNC(=O)CN2C(=O)NC3(CCCCCC3)C2=O)cc1OCC,i,x,x,x,x,x,x,x
Cc1cnc(C(=O)Nc2cccc(S(=O)(=O)N(C)C)c2)cn1,i,i,i,-6.0,i,x,x,x
O=C(Nc1cccc(Cl)c1N1CCCC1)c1ccc(Br)o1,i,i,-9.34*,-16.2,i,27.5%*,i,32.0%*
O=C(c1cc(Cl)ccc1F)N1CCCC(Nc2ccc3c(c2)OCCO3)C1 (stereo not drawn),i,i,i,-14.6,i,i,i,i
ON=C(CCc1ccccc1)CCc1ccccc1,i,x,x,x,x,x,x,x
Cc1onc(COc2ccccc2O)c1Br,i,i,i,-11.9,i,x,x,x
O=C(N/N=C\c1ccc(F)cc1)c1ccc(Cn2cc(Br)c([N+](=O)[O-])n2)o1,i,i,-11.7*,-20.1,i,50.5%*,i,i
Cc1ccc2c(c1)N(CCCC(=O)NCCC1=CCCCC1)C(=O)CO2,i,i,i,-6.6,i,i,i,i
CCCNC(=O)c1onc(CSc2ccc(Cl)cc2)c1C(=O)NCCC(C)C,i,i,i,-8.2,i,i,i,i
NS(=O)(=O)c1cccc(NC(=O)COC(=O)CCC(=O)c2cccs2)c1,i,x,x,x,x,x,x,x
COc1ccccc1NC(=O)CN1C(=O)COc2ccc(S(=O)(=O)N3CCCCCC3)cc21,i,i,i,-10.2,i,x,x,x
CSc1nc2ccc(NS(=O)(=O)c3cccc(Cl)c3Cl)cc2s1,i,i,i,-7.9,i,x,x,x
SMILES,KCNK3 inh,KCNQ1 inh,KCNK9 inh,hERG rescue,KCNQ1 act,KCNK9 block conf,Kir21 sel,HEK293 Tl ctr
CC1(c2nnc(-c3cccc(Cl)c3)o2)CC(c2cccc([N+](=O)[O-])c2)=NO1 (stereo not drawn),i,i,i,-18.7,i,x,x,x
CCOc1ccc(C(C)=O)cc1CSc1nnc(-c2ccoc2C)n1N,i,i,-9.22*,-9.1,i,45.0%*,i,30.5%*
Cc1ccc(N(C)C(=O)c2cc(S(=O)(=O)N3CCCC3)cn2C)cc1,i,i,i,-11.0,i,x,x,x
CN(Cc1ccccc1)C(=O)c1cccc(NC(=O)Cc2ccc(NC(=O)C3CCCN(C(=O)c4ccccc4)C3)cc2)c1 (stereo not drawn),i,x,x,x,x,x,x,x
CN(C(=O)c1ccc(S(=O)(=O)N2CCCCC2)cc1)C1CCS(=O)(=O)C1 (stereo not drawn),i,i,i,-4.9,i,x,x,x
COc1cc(O)c(CC=C(C)C)c(O)c1C(=O)CCc1ccc(O)cc1,i,i,-14.1*,-15.3,i,32.0%*,i,33.5%*
Cc1cccc(-n2c(SCC(N)=O)nc3c(c2=O)C2(CCCC2)Cc2ccccc2-3)c1,i,i,-9.04*,-6.3,i,53.0%*,i,35.0%*
CC(Oc1ccc(F)cc1)C(=O)Nc1cc(S(=O)(=O)N2CCOCC2)ccc1N1CCCCC1 (stereo not drawn),i,i,i,-12.4,i,x,x,x
CC1Cc2c([nH]c(=O)n(-c3ccccc3)c2=O)O1 (stereo not drawn),i,x,x,x,x,x,x,x
CN1c2ccccc2C2(C)CCCC3=Cc4cccc([N+](=O)[O-])c4OC312 (stereo not drawn),i,i,-10.4*,-19.8,i,57.0%*,i,35.0%*
CCOC(=O)Cc1c(C)nc2c(-c3ccccc3)c(C)nn2c1C,i,i,i,-6.0,i,i,i,i
O=C(NNc1cc(Cl)ccc1Cl)C1CCC1,i,i,i,0.6,i,x,x,x
CC1Cc2ccccc2N1S(=O)(=O)c1cnc(Cl)c(Cl)c1 (stereo not drawn),i,i,i,-11.4,i,x,x,x
CN(C)C(CNc1ncnc2sc3c(c12)CCCC3)c1ccco1 (stereo not drawn),i,i,i,-4.8,i,i,i,i
C=CCn1c(SCC(=O)N(CC)C2CCS(=O)(=O)C2)nc2scc(-c3ccccc3)c2c1=O (stereo not drawn),i,x,x,x,x,x,x,x
O=[N+]([O-])c1cccc(-c2nc3ccccc3s/c2=N/O)c1,i,i,-8.8*,-18.2,i,29.5%*,i,37.5%*
COc1cccc(NC(=S)N(CCN(C)C)Cc2cccs2)c1,i,i,i,-0.5,i,x,x,x
